Compound activity from PubChem.
An excerpt weighted towards active compounds, which were near 1.7% of everything screened.
RanGTP-Impb inh: disruptors of Ran-importin-beta complex formation – biochemical, FRET, CFP-Ran, YFP-importin-beta, homogeneous, primary screen. inhibition, % (concentration not given with the values). hit rate 1.1% among 300,000. cell-free CFP-Ran/YFP-importin-beta FRET ratio. AID 2216;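 active = more than half of the replicate wells show a fall in the fluorescence ratio signal beyond about 16%, limit read from the data, passing the limit was not always enough; inconclusive = exactly half of the replicate wells pass the set limit; inactive = fewer than half of replicates pass the limit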
Runt-CBFb FRET: blocks binding of human RUNX1 Runt domain to CBFb; Q01196+Q13951; Cerulean-Runt/Venus-CBFb FRET ratio 530/480, 1 h; inhibition, % at 20 µM; hit rate 0.46% among 220,000; AID 1496;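 active = inhibition over about 50% at 20 µM in the single-dose screen, limit read from the data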
Target sequence (Q01196 whole entry, looked up, the tested form may be a part): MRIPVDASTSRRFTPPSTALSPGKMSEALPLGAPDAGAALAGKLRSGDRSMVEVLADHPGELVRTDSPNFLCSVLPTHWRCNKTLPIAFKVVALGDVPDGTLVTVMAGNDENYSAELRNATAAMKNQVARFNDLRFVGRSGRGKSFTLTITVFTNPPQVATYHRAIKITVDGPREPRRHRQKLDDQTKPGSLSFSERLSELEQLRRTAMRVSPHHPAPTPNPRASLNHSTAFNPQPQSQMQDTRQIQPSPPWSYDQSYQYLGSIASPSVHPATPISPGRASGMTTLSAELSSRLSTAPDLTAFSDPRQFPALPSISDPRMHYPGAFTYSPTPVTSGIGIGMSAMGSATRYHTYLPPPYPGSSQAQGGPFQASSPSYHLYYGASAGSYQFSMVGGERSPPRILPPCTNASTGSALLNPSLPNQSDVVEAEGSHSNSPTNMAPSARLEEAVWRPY
Target sequence (Q13951 whole entry, looked up, the tested form may be a part): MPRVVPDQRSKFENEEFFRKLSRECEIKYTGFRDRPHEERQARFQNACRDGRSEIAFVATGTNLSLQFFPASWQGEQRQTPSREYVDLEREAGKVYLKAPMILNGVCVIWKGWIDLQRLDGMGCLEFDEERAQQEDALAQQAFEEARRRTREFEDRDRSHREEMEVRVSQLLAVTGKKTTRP
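Assay system: Cerulean-Runt domain / Medium: Tris 50 mM pH 7.5, KCl, K2SO4, 0.01% BSA / Timing: protein complex preformed 1 h, compound exposure 1 h, room temperature, dark / Measured by: FRET, excitation 422 nm, emission at 530 and 480 nm / Evaluation: loss of energy transfer signal / Control set: 5 µM unlabeled CBFb as full-inhibition high control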
Hck Nef HTS: human Hck-Nef kinase inhibition; P08631; inhibition, % at 20 µM; hit rate 0.68% among 220,000; Recombinant Hck-YEEI plus Nef, Z-Lyte FRET kinase assay;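 active = Hck-Nef kinase inhibition above about 50%, limit read from the data; inactive = inhibition below that limit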
Runt-SMMHC FRET: inhibitors of human RUNX1 Runt domain binding to CBFb-SMMHC | Cerulean-Runt/Venus-CBFb-SMMHC FRET ratio 530/480, 1 h | inhibition, % at 20 µM | hit rate 0.74% among 220,000 | AID 1434;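 active = mean inhibition across duplicate retests at 20 µM reaching about 50%, limit read from the data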;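 also: inhibitors lower the FRET ratio by blocking Runt binding to CBFb-SMMHC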
Of the large screens only hits and unclear results are named; the others gave an inactive call.

C#CCOc1ccc(C2C3=C(CCCC3=O)N(CC(=O)O)C3=C2C(=O)CCC3)cc1Br	RanGTP-Impb inh 117 (no result: Runt-CBFb FRET, Hck Nef HTS, Runt-SMMHC FRET)
CCn1nc(NC(=O)C(C)(C)C)c2cc3cccc(C)c3nc21	RanGTP-Impb inh 47 (no result: Runt-CBFb FRET, Hck Nef HTS, Runt-SMMHC FRET)
CC(=O)Oc1ccc2c3c(c(=O)oc2c1)CCCC3	none (no result: Runt-CBFb FRET, Hck Nef HTS, Runt-SMMHC FRET)
Cc1ccc(S(=O)(=O)[N-]c2nc3ccccc3nc2-n2cc[n+](CCC(C)C)c2)cc1	RanGTP-Impb inh inconclusive
CCN1CCc2c(sc(NC(=O)c3ccc(S(=O)(=O)N(C)c4ccccc4)cc3)c2C(=O)NC)C1	none (no result: Runt-CBFb FRET, Hck Nef HTS, Runt-SMMHC FRET)
COc1cccc(/C(O)=C2/C(=O)C(=O)N(c3cc(C)on3)C2c2cccs2)c1 (centres undefined)	Runt-CBFb FRET 77.2, Runt-SMMHC FRET 145.1
COc1ccc2[nH]c3c(C)c4ccncc4c(C)c3c2c1	RanGTP-Impb inh 45
CC(C)OCC(O)CN1CCN(CCN2C(=O)c3cccc4cccc(c34)C2=O)CC1 (centres undefined)	none (no result: Runt-CBFb FRET, Hck Nef HTS, Runt-SMMHC FRET)
O=C(c1ccco1)[C@@H]1[C@@H]2C(=O)N(c3ccc(F)cc3)C(=O)[C@@H]2C2c3ccccc3C=CN21 (some centres undefined)	RanGTP-Impb inh 45
CCCCN1C=C(C(=O)OC)C(c2ccccc2C(F)(F)F)C(C(=O)OC)=C1	RanGTP-Impb inh 94.4, Runt-CBFb FRET 67.3, Runt-SMMHC FRET 61.6
CN1CCN(c2ccc(NC(=O)c3ccc(C#N)cc3F)cc2Cl)CC1	none
COc1cccc(/C(O)=C/c2nc3ccc(C(=O)NCCc4ccc(Cl)cc4)cc3[nH]c2=O)c1	RanGTP-Impb inh 32
CCN1CCc2c(sc(NC(=O)c3ccc(S(=O)(=O)N4CC(C)OC(C)C4)cc3)c2C(N)=O)C1 (centres undefined)	RanGTP-Impb inh 28 (no result: Runt-CBFb FRET, Hck Nef HTS, Runt-SMMHC FRET)
CCCNC(=O)c1c(N)n(-c2ccc3c(c2)OCO3)c2nc3ccccc3nc12	none
N#CC(C(=O)NCc1ccccc1)c1nc2ccccc2nc1N1CCCC1 (centres undefined)	RanGTP-Impb inh 35, Runt-SMMHC FRET 66
CCc1nc2sc(C(C)=O)c(N)c2c2c1CCCC2	RanGTP-Impb inh 28, Runt-SMMHC FRET 81
Cc1cccc(/C(N)=N/OC(=O)N2CCOCC2)c1	none
CCC1CCCCN1CCCNC(=O)C1CCCN(c2ncnc3c2nc2n3CCCCC2)C1 (centres undefined)	none (no result: Runt-CBFb FRET, Hck Nef HTS, Runt-SMMHC FRET)
COc1ccc2cc(-c3cc(C(=O)OCC(=O)NC4CCS(=O)(=O)C4)c4ccccc4n3)ccc2c1 (centres undefined)	RanGTP-Impb inh 24, Runt-SMMHC FRET 79
COc1cc(/C=C/C(=O)N2C(=O)c3cccc(N)c3C2=O)cc(OC)c1OC	RanGTP-Impb inh inconclusive
COc1ccccc1C1C=C(c2ccc(C)cc2)Nc2nnnn21 (centres undefined)	none
NC(=O)c1ccsc1NC(=O)COC(=O)c1cc(=O)[nH]c2ccccc12	none (no result: Runt-CBFb FRET, Hck Nef HTS, Runt-SMMHC FRET)
CSCCC(NC(C)=O)C(=O)Oc1ccc2c3c(c(=O)oc2c1)CCCC3 (centres undefined)	Runt-SMMHC FRET 82 (no result: RanGTP-Impb inh)
CC(C)Sc1nc(N)c2c3c(sc2n1)CN(C)CC3	RanGTP-Impb inh 21
O=C(O)c1ccccc1C(=O)NNc1cccc(Cl)n1	none
Cc1ccc(N(CC(=O)NC2CCCCC2)C(=O)CNC(=O)c2ccco2)c(C)c1	none (no result: Runt-CBFb FRET, Hck Nef HTS, Runt-SMMHC FRET)
COc1ccc(CCC(=O)NNC(=O)c2ccc(F)cc2)cc1	none (no result: Runt-CBFb FRET, Hck Nef HTS, Runt-SMMHC FRET)
COC(=O)c1scc2c(=O)cc(C(F)(F)F)[nH]c12	RanGTP-Impb inh 117, Runt-SMMHC FRET 84
CC(NC(=O)OC(C)(C)C)C(=O)Oc1cc2oc(=O)cc(-c3ccccc3)c2cc1Cl (centres undefined)	Runt-SMMHC FRET 79
Cc1cc(N)n2nc(C)c(-c3ccccc3)c2n1	RanGTP-Impb inh inconclusive, Runt-CBFb FRET 95
CCN1CCN(c2nc3ccccc3nc2C(C#N)S(=O)(=O)c2ccc(C)cc2)CC1 (centres undefined)	RanGTP-Impb inh 82
COc1cc(C2NC(=O)NC(C)=C2C(=O)OCc2ccc(C)cc2)cc(OC)c1O (centres undefined)	RanGTP-Impb inh 66.2
CC(=O)NCc1ccc(S(=O)(=O)N2CCCN(C)CC2)cc1	none (no result: Runt-CBFb FRET, Hck Nef HTS, Runt-SMMHC FRET)
Cc1ccc2nc3c(cc2c1)c(NS(=O)(=O)c1ccccc1)nn3CC(C)C	none
O=C(/C=C/c1ccco1)Nc1cc(Cl)ccc1C(=O)O	none
COC(=O)C1CCN(c2cc(=O)n(Cc3ccc(F)cc3)c(=O)[nH]2)CC1	RanGTP-Impb inh 59
Cc1nc(Sc2ccc(Br)cc2)c(C#N)c(C)c1[N+](=O)[O-]	RanGTP-Impb inh inconclusive
COc1cc(C2Nc3ccccc3NC3=C2C(=O)CC(c2ccc(OC)c(OC)c2)C3)ccc1O (centres undefined)	Runt-SMMHC FRET 56
O=C(c1ccc(Cl)cc1)N1CCN(c2ccc(F)cc2)CC1	Runt-SMMHC FRET 72
Cc1ccc(S(=O)(=O)/N=C(\N)c2ccc(Cl)cc2)cc1	none (no result: Runt-CBFb FRET, Hck Nef HTS, Runt-SMMHC FRET)
CC(=O)N1CCN(c2nc3cc4c(cc3nc2NS(=O)(=O)c2ccccc2)OCCO4)CC1	RanGTP-Impb inh 43, Runt-CBFb FRET 92
